Hck-Nef inh: inhibitors of Nef-activated human Hck kinase, primary screen, biochemical, Z-Lyte FRET, 384-well, Hck-YEEI. inhibition, % at 20 µM. actives 0.68% (n = 220,000). Recombinant Hck-YEEI plus Nef, Z-Lyte FRET kinase assay;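 active = Hck-Nef kinase inhibition above about 50%, limit read from the data; inactive = inhibition below that limit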
Target sequence (P08631 whole entry, looked up): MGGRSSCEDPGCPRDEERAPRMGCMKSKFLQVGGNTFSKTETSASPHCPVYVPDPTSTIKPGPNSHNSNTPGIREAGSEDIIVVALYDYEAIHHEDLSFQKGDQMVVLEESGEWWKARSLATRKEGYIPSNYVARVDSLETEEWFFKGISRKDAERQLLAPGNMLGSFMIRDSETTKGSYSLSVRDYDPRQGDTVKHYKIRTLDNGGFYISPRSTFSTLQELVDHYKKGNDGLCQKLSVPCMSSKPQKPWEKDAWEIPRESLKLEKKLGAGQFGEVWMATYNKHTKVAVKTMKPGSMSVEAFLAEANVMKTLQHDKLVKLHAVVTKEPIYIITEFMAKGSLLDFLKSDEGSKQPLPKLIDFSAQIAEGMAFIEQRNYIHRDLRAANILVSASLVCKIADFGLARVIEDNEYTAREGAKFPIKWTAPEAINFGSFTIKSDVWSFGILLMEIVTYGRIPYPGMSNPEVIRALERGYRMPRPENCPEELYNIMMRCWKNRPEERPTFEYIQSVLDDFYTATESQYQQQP
PfM18AAP inh: PfM18AAP inhibitors, malaria aminopeptidase, primary screen, biochemical, QFRET, recombinant enzyme; H-Glu-NHMec fluorogenic cleavage; inhibition, % at 7.35 µM; actives 1.2% (n = 290,000); AID 1822, 2009;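 active = inhibition above the campaign mean inhibition over all tested compounds plus 3 SD, cut at about 28% in these data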
RBBP9 inh: human RBBP9 inhibitors, primary screen, biochemical, fluorescence polarization, FP-Rh probe, HTS. inhibition, % at 7.94 µM. Serine hydrolase RBBP9 (Homo sapiens), O75884. recombinant RBBP9. actives 0.2% (n = 220,000). AID 1515, 2009;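 active = inhibition above the campaign mean of all tested compounds plus 3 SD, cut at about 14% in these data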
Target sequence (O75884 whole entry, looked up): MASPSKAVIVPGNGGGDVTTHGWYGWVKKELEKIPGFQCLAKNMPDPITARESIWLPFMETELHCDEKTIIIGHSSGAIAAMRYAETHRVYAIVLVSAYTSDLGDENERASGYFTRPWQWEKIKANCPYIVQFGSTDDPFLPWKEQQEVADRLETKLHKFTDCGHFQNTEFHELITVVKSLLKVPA
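system = RBBP9 protein | input = RBBP9 at 2.5 µM in dispensed solution, before mixing | measured by = fluorescence polarization (mP), excitation 525 nm, emission 598 nm | incubation = enzyme-compound preincubation 30 min, then probe labeling 45 min, 25 °C | buffer or medium = Tris-NaCl-Pluronic buffer, pH 8.0 | compound = single dose 7.94 µM | also added = FP-Rh probe, 375 nM dispensing solution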
Runt-CBFb FRET: inhibitors of RUNX1 Runt–CBFb binding, primary screen, biochemical, FRET, Cerulean-Runt, Venus-CBFb, uHTS; Runt-related transcription factor 1 (Homo sapiens) + Core-binding factor subunit beta …; Cerulean-Runt/Venus-CBFb FRET ratio 530/480, 1 h; inhibition, % at 20 µM; actives 0.46% (n = 220,000);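 active = inhibition over about 50% at 20 µM in the single-dose screen, limit read from the data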
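test system = Cerulean-Runt domain fusion protein, energy donor | probe or stimulus = Venus-CBFb binding partner, 100 nM | incubation = two 1 h room-temperature incubations shielded from light | detection = fluorescence energy transfer, 422 nm excitation, 530/480 nm emission | measure = loss of energy transfer signal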
RanGTP-Impb inh: inhibitors of RanGTP-importin-beta interaction, primary screen, biochemical, FRET, CFP-Ran, YFP-importin-beta, homogeneous. cell-free CFP-Ran/YFP-importin-beta FRET ratio. actives 1.1% (n = 300,000). inhibition, % (test concentration not listed);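 active = more than half of the replicate wells show a fall in the fluorescence ratio signal beyond about 16%, limit read from the data, passing the limit was not always enough; inconclusive = exactly half of the replicate wells pass the set limit; inactive = fewer than half of replicates pass the limit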
Runt-SMMHC FRET: inhibitors of RUNX1 Runt–CBFb-SMMHC binding, primary screen, biochemical, FRET, Cerulean-Runt, Venus-CBFb-SMMHC, uHTS | Runt-related transcription factor 1 (Homo sapiens) + Core-binding factor subunit beta … | Cerulean-Runt/Venus-CBFb-SMMHC FRET ratio 530/480, 1 h | inhibition, % at 20 µM | actives 0.74% (n = 220,000);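 active = mean inhibition across duplicate retests at 20 µM reaching about 50%, limit read from the data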;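 note: inhibitors lower the FRET ratio by blocking Runt binding to CBFb-SMMHC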
Hck Nef conf: retest of Hck:Nef kinase inhibitor hits, confirmation, biochemical, Z-Lyte FRET, 384-well, p-Tyr peptide counterscreen; Recombinant Hck-YEEI:Nef, Z-Lyte FRET kinase assay; actives 28% (n = 1,300); AID 463188, 2010; shares compounds with Hck-Nef inh; calls only at 10 µM;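 active = average inhibition of at least 50%, with Z-scores no higher than 3 in both the phospho-tyrosine peptide and fluorescence counterscreens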
Large screens that a line does not name were inactive (follow-up assays come after a bar, where shown). Most compounds without a hit are left out; they make up all but 2.9% or so of the library.

N#Cc1ccc(/C=C\c2nccc3c2[nH]c2ccccc23)cc1	Hck-Nef inh 57, RanGTP-Impb inh 103 | Hck Nef conf inactive
CCOC(=O)/C(C#N)=C1\C(=O)N(Cc2ccccc2)c2ccccc21	none
O=C(Nc1ccc(-c2nc3ncccc3o2)cc1)c1ccco1	none
COC(=O)c1ccc(Cn2nc([N+](=O)[O-])c(Br)c2C)cc1	none
NC(=S)Nc1ccc(C(F)(F)F)cc1Cl	none
N#Cc1ccc(C(=O)NC2CCCCCCC2)cc1	none (no result: Hck-Nef inh, RBBP9 inh, Runt-CBFb FRET, Runt-SMMHC FRET)
CCCCC1CCC(C(=O)N(C)CC(=O)Nc2cccc(F)c2)CC1 (stereo unspecified)	RanGTP-Impb inh inconclusive (no result: Hck-Nef inh, RBBP9 inh, Runt-CBFb FRET, Runt-SMMHC FRET)
N#CC1=C(N)Oc2cc3ccccc3cc2C1c1cccnc1 (stereo unspecified)	none
O=C(NN1CCOCC1)c1ccc(Cl)cc1[N+](=O)[O-]	none (no result: Hck-Nef inh, RBBP9 inh, Runt-CBFb FRET, Runt-SMMHC FRET)
CCCCn1c(N)c(NCC(C)C)c(=O)[nH]c1=O	none
O=c1c(-c2ccc(O)cc2)coc2cc(O)cc(O)c12	Hck-Nef inh 52 (no result: PfM18AAP inh, RBBP9 inh) | Hck Nef conf inactive
CCn1c2ccccc2c2c3ncc4cccn4c3ccc21	Hck-Nef inh 95, RanGTP-Impb inh 68, Runt-SMMHC FRET 88 | Hck Nef conf inactive
COc1ccc(N=c2oc3cc(O)ccc3cc2C(=O)Nc2ccccn2)cc1OC	Hck-Nef inh 84.0, Runt-CBFb FRET 54.6, Runt-SMMHC FRET 92.5 | Hck Nef conf inactive
O=c1c(-c2c(O)cc(O)c3c(=O)cc(-c4ccc(O)cc4)oc23)c(-c2ccc(O)cc2)oc2cc(O)cc(O)c12	Hck-Nef inh 66 (no result: PfM18AAP inh, RBBP9 inh, RanGTP-Impb inh) | Hck Nef conf inactive
CC(=O)OCC1=C(C(=O)O)N2C(=O)C(NC(=O)c3ccc(COc4c(C)cccc4Cl)o3)C2SC1 (stereo unspecified)	Hck-Nef inh 77 | Hck Nef conf inactive
O=C(N/N=C/c1ccc(Cl)c([N+](=O)[O-])c1)c1cc(-c2ccc3c4c(cccc24)CC3)n[nH]1	Hck-Nef inh 61.6 | Hck Nef conf inactive
Cc1c(N(C(=O)c2ccccn2)C2(C(=O)NC3CCCC3)CCCCC2)c(=O)n(-c2ccccc2)n1C	none
CCN(CC)CCNC(=O)c1ccc(NC(=O)CC(NC(=O)c2ccccc2Cl)c2ccccc2)cc1 (stereo unspecified)	none (no result: Hck-Nef inh, RBBP9 inh, Runt-CBFb FRET, Runt-SMMHC FRET)
CCN1CCCc2cc(CN(CCN3CCOCC3)C(=S)Nc3ccccc3C)ccc21	Hck-Nef inh 56.9 | Hck Nef conf inactive
CCOC(=O)Cc1csc(NC(=O)COc2ccc(C)c(C)c2)n1	Hck-Nef inh 53 (no result: Runt-CBFb FRET, Runt-SMMHC FRET) | Hck Nef conf inactive
CC(=O)Oc1ccc2c(C)cc(=O)oc2c1	Hck-Nef inh 86 | Hck Nef conf inactive
CCOC(=O)C1CCCN(c2nc3ccccc3nc2C(C#N)C(=O)NCc2ccccc2)C1 (stereo unspecified)	none
CCN(CC)c1cc(NCCO)c([N+](=O)[O-])c2nonc12	Hck-Nef inh 56.4 | Hck Nef conf inactive
CSc1ccc(S(=O)(=O)N2CCC(C(=O)NCCN3CCOCC3)CC2)cc1	none (no result: Hck-Nef inh, RBBP9 inh, Runt-CBFb FRET, Runt-SMMHC FRET)
Cc1c(N=C2C=CC(=O)c3ccccc32)c(=O)n(-c2ccccc2)n1C	Hck-Nef inh 51 | Hck Nef conf inactive
O=C(NCCC1=CCCCC1)c1cc(-c2ccccn2)nc2ccccc12	Hck-Nef inh 59.9 | Hck Nef conf inactive
CC(=O)OCC1=C(C(=O)O)N2C(=O)C(NC(=O)c3ccc(COc4ccc(Cl)cc4)o3)C2SC1 (stereo unspecified)	Hck-Nef inh 64 | Hck Nef conf inactive
CCCCC(CC)Cn1c2nc3ccccc3nc2c2c(=N)oc(C)nc21 (stereo unspecified)	Hck-Nef inh 57.2 | Hck Nef conf inactive
Cc1ccsc1/C=N\Nc1cn[nH]c(=O)c1Cl	Hck-Nef inh 73.8 | Hck Nef conf active
Cc1nc(Nc2ccc(C(=O)O)cc2)sc1-c1ccccc1	Hck-Nef inh 56 | Hck Nef conf inactive
CSCCC(NC(=O)c1ccccc1Br)C(=O)N1CCCC(C(F)(F)F)C1 (stereo unspecified)	none (no result: Hck-Nef inh, RBBP9 inh, Runt-CBFb FRET, Runt-SMMHC FRET)
O=C1c2cccc(OCC(=O)N3CCCc4ccccc43)c2CCN1Cc1ccc(F)cc1	none
CCOc1ccc(N2C(=O)CC(NC3CCN(C(=O)c4ccc(F)cc4)CC3)C2=O)cc1 (stereo unspecified)	none (no result: Hck-Nef inh, RBBP9 inh, Runt-CBFb FRET, Runt-SMMHC FRET)
CCCNC(=O)COC(=O)c1cc2c(=O)n3ccccc3nc2s1	Hck-Nef inh 51.2, Runt-CBFb FRET 83.1, Runt-SMMHC FRET 120.8 | Hck Nef conf inactive
CC(C)N(C(=O)CSc1nnc(CSc2ncccn2)n1C)C(C)C	none (no result: RanGTP-Impb inh)
O=C(CN1CCN(c2ccccn2)CC1)Nc1nc2ccccc2s1	none (no result: Hck-Nef inh, RBBP9 inh, Runt-CBFb FRET, Runt-SMMHC FRET)
COc1ccc(C2=NN(C(=O)c3ccco3)C(c3cc4ccccc4nc3Cl)C2)cc1 (stereo unspecified)	Hck-Nef inh 50.9 | Hck Nef conf inactive
O=C1CC(/C=C/c2ccccn2)=Nc2ccccc2N1	none
Cc1ccc(N2C(N)=C(C#N)C(c3cccs3)C3=C2CC(C)(C)CC3=O)cc1 (stereo unspecified)	none
Cc1cc2c(n1-c1ccc(Br)cc1)CC(C)(C)CC2=O	Hck-Nef inh 99 | Hck Nef conf inactive
COc1ccc(-c2cc3ccccc3oc2=O)cc1NC(=O)c1ccc(Br)o1	Hck-Nef inh 77, RanGTP-Impb inh inconclusive | Hck Nef conf inactive
CCCCn1c(N)c(NCC)c(=O)[nH]c1=O	Runt-SMMHC FRET 69.6 (no result: RanGTP-Impb inh)
COc1ccc(-c2nnn(CC(=O)NCCc3ccc(OC)c(OC)c3)n2)cc1	Hck-Nef inh 96.9 | Hck Nef conf inactive
O=C(Nc1cccn(Cc2cccc(F)c2)c1=O)NC1CCCCC1	none
O=C(NC1CC1)c1cc(-c2ccccn2)nc2ccccc12	none
Cc1cc(SCC(=O)Nc2c(C)n(C)n(-c3ccccc3)c2=O)n2c(nc3ccccc32)c1C#N	none (no result: Runt-CBFb FRET, RanGTP-Impb inh, Runt-SMMHC FRET)
Cn1c(=O)c2c(ncn2CC2OCCO2)n(C)c1=O	none (no result: Hck-Nef inh, RBBP9 inh, Runt-CBFb FRET, Runt-SMMHC FRET)
CSc1sc(-c2ccnc(SCCS(C)(=O)=O)n2)c(-c2ccccc2)c1C#N	Hck-Nef inh 72 | Hck Nef conf inactive

Screening results from PubChem BioAssay.
